In the library only some 1.9% were active in any assay of this set; here they are far more common.
NPY1 pot ag: human NPY-Y1 potentiation or agonism, primary screen | activation, % at 3.6 µM | NPY-Y1 expressing cells, potentiator/agonist activation | 220,000 tested, 0.37% active; in the data active = activation above about 33%, passing the limit was not always enough;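 note: cells stimulated with NPY at EC10 then isoproterenol at EC100; 0% = low agonist plus stimulus and 100% = saturating agonist plus stimulus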
NPY-Y2 PAM-ag: potentiates or activates human NPY-Y2 receptor; P49146; cells expressing NPY-Y2, potentiator/agonist read-out; activation, % at 3.6 µM; 220,000 tested, 0.45% active; AID 1359; in the data active = activation above about 27%;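 note: cells stimulated with NPY near EC25 plus isoproterenol at EC100; 0% = vehicle plus submaximal agonist and 100% = vehicle plus saturating agonist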
Target sequence (P49146 whole entry, looked up): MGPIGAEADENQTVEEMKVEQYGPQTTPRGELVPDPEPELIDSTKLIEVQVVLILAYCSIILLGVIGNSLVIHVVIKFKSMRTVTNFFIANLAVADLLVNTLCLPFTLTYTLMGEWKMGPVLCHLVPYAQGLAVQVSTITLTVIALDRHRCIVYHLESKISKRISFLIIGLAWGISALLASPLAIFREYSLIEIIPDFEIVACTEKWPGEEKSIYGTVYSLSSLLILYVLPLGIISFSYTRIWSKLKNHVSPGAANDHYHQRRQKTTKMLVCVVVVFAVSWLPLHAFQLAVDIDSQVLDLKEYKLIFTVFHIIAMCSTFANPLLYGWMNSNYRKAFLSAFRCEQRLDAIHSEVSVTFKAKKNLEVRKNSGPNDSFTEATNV
NPY-Y2 antag: antagonists of human neuropeptide Y receptor Y2 | P49146 | NPY-Y2 expressing cells, antagonist mode | inhibition, % at 2.7 µM | 140,000 tested, 0.99% active | AID 793; in the data active = inhibition above about 17%;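 note: 0% = vehicle with agonist challenge and 100% = reference antagonist with challenge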
NPY Y1 blocker: NPY-Y1 (human) receptor antagonism; AID 1040; 200,000 tested, 1% active; HEK293-CNG Y1 cells, membrane potential fluorescence; NPY at EC95, then isoproterenol; inhibition, % at 3.6 µM; P25929;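 active = inhibition above the campaign mean inhibition of all tested compounds plus 3 SD, cut at about 20% in these data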;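 note: 0% = DMSO wells given NPY plus isoproterenol and 100% = isoproterenol alone without NPY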
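Material: Y1- and CNG-channel-expressing HEK293 cells / Probe or stimulus: NPY 25 nM then isoproterenol 1 µM plus Ro 20-1724 25 µM / Doses: 3.6 µM single dose, DMSO 0.4% / Schedule: compound incubation 1 h at room temperature, readout 45 min post-stimulation / Signal: membrane potential fluorescence / Benchmarks: isoproterenol-only wells as full block versus NPY-plus-isoproterenol wells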
NPY-Y2 confirm: confirmation of human NPY-Y2 receptor potentiators or agonists. shares compounds with NPY-Y2 PAM-ag. cell-based NPY-Y2 potentiator/agonist assay. activation, % at 3.6 µM. 450 tested, 20% active. AID 1539; in the data active = activation above about 33%
NPY-Y1 potentiator: potentiates or activates NPY-Y1, counter-screen for NPY-Y2 hits; shares compounds with NPY-Y2 PAM-ag; Y1 HEK293-CNG cells, membrane potential fluorescence; activation, % at 3.6 µM; 450 tested, 20% active; AID 1651; in the data active = activation above about 45%;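 note: cells stimulated with submaximal NPY then isoproterenol with phosphodiesterase inhibitor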
NPY-Y1 ag 2: activates human NPY-Y1, counter-screen for NPY-Y2 potentiators | shares compounds with NPY-Y2 PAM-ag | HEK293 Y1-CNGC, membrane potential fluorescence, agonism | activation, % at 3.6 µM | 450 tested, 37% active | AID 1702;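 active = activation above the mean of DMSO-only control wells plus 3 SD, cut at about 18% in these data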;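 note: cells stimulated with 1 µM isoproterenol plus the PDE inhibitor Ro 20-1724; 0% = isoproterenol with DMSO and no NPY and 100% = 40 nM NPY; Y1 agonists lower the membrane potential dye signal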
CNGC inh: counter-screen for NPY-Y2 potentiators: inhibitors of CNG channel activity | HEK293-CNG parental, isoproterenol cAMP, membrane potential fluorescence | shares compounds with NPY-Y2 PAM-ag | 450 tested, 32% active | inhibition, % at 3.6 µM;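 active = inhibition above the control-well mean plus 3 SD of those wells, cut at about 22% in these data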;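 note: 0% = DMSO with isoproterenol and 100% = DMSO without isoproterenol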
NPY-Y2 ag 2: counter-screen for NPY-Y2 potentiators: agonists of human NPY-Y2; shares compounds with NPY-Y2 PAM-ag; HEK293 Y2/CNGC cells, membrane potential fluorescence, agonist mode; activation, % at 3.6 µM; 450 tested, 56% active; AID 1710;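 active = activation above the mean of solvent-only control wells plus 3 SD, cut at about 10% in these data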;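 note: cells stimulated by isoproterenol with no NPY added so direct agonism is tested; 0% = DMSO with isoproterenol alone and 100% = NPY at EC100 plus isoproterenol; agonism lowers probe fluorescence through less cAMP and CNG channel opening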
The depositor's hits bear a star; x = no result shown.

SMILES	NPY1 pot ag	NPY-Y2 PAM-ag	NPY-Y2 antag	NPY Y1 blocker	NPY-Y2 confirm	NPY-Y1 potentiator	NPY-Y1 ag 2	CNGC inh	NPY-Y2 ag 2
Cc1cc(C)c(NC(=O)CS(=O)CC(=O)Nc2ccc(F)cc2F)c(C)c1 (centres undefined)	4.4	-2.8	x	x	x	x	x	x	x
CCCOC(=O)NC(CC)COC(=O)Nc1cccc(C)c1C (centres undefined)	12.2	33.1*	4.1	4.1	-4.9	-1.5	-2.2	-3.9	4.9
COC(=O)c1ccsc1NC(=O)C1=COCCO1	-3.5	50.7*	0.4	-8.7	-5.5	-3.3	-11.9	-9.4	-7.2
COC(=O)c1ccc(COc2ccc(C)cc2[N+](=O)[O-])o1	20.2	56.1*	x	x	6.5	-10.3	-15.3	-9.7	6.0
COc1ccc(C2C(C(=O)c3ccccc3)N3c4ccccc4C=CC3C2[N+](=O)[O-])cc1 (centres undefined)	13.9	4.4	x	-1.7	x	x	x	x	x
CC(C)Cc1cc(C(=O)N2CCC(N3CCC(C(=O)NC4CC4)CC3)CC2)n[nH]1	-9.8	3.9	x	3.8	x	x	x	x	x
C/C=C/Cn1c(SCc2ccc(Cl)cc2)nc2c1c(=O)[nH]c(=O)n2C	-89.8	-75.4	4.2	17.4	x	x	x	x	x
O=C(Nc1ccccc1C(=O)N1CCCC1)c1ccc(Cl)c([N+](=O)[O-])c1	34.8	27.5*	x	-11.8	3.0	6.9	4.5	-3.1	10.1*
COC(=O)c1sccc1NS(=O)(=O)c1ccc(OC)cc1	-34.8	31.2*	-0.1	4.0	-4.7	-8.1	-8.1	-9.0	5.0
O=C(Nc1ccccc1)OC1CCC2CC1CCC2OC(=O)Nc1ccccc1 (centres undefined)	40.2	30.8*	13.5	5.2	51.1*	71.5*	54.8*	38.1*	66.5*
CCn1[nH]c(=O)c(=Nc2c(C)n(C)n(-c3ccccc3)c2=O)cc1-c1ccc(Cl)cc1	52.6	41.5*	1.2	-7.2	38.2*	59.6*	42.9*	53.0*	30.3*
O=C(CNCCC1=CCCCC1)Nc1ccc(N2CCCCCC2)cc1	38.5	44.5*	0.8	-2.8	38.7*	45.0*	36.9*	37.6*	46.1*
COC(=O)CCSc1cc(NCCOC(C)=O)c([N+](=O)[O-])c2nonc12	-6.8	42.8*	0.2	-7.1	-1.6	-2.6	-6.4	3.9	-2.8
Cc1ccc2[nH]c(C)c(/C=N/Nc3nc4ccccc4s3)c2c1	30.3	38.1*	-4.9	-11.8	41.8*	53.1*	31.4*	38.1*	38.5*
COc1ccccc1-n1c(SCC(=O)OC(C)C)nc2cccnc21	5.7	9.3	x	x	x	x	x	x	x
CCCN(Cc1nnc(-c2ccccc2Cl)o1)C(=O)c1cc([N+](=O)[O-])cc([N+](=O)[O-])c1	29.2	1.8	x	0.9	x	x	x	x	x
CC(C)C(O)(C#CCN1CCCC1)c1ccccc1 (centres undefined)	4.9	101.9*	-0.4	3.7	-6.5	-11.1	-5.8	-3.8	0.9
CN(CC1CCCO1)S(=O)(=O)c1ccc(C(=O)Nc2nc3cc4c(cc3s2)OCO4)cc1 (centres undefined)	12.9	43.3*	1.1	0.1	3.0	-8.6	-22.8	-12.4	7.0
COc1ccc(-c2cn(-c3ccc(OC)cc3)c3[n+]2-c2ccccc2CC3)cc1	-24.6	15.6	4.9	8.0	x	x	x	x	x
COc1ccc(-c2csc(NC(=O)c3ccccc3NS(=O)(=O)c3ccc(C)cc3)n2)cc1	36.4	64.9*	0.8	-7.5	30.6	-1.8	1.4	-4.3	24.8*
O=C(COc1c(CO)cc(Br)cc1CO)NC1CCCc2ccccc21 (centres undefined)	-4.7	15.5	x	4.4	x	x	x	x	x
O=C(Cc1ccc(Cl)cc1)Nc1cccc(S(=O)(=O)Nc2ccccc2F)c1	38.5	38.2*	-3.6	-8.1	14.4	22.3	13.0	15.6	19.9*
CC(=O)c1csc(COc2ccc(Cl)cc2)n1	8.2	7.2	x	x	x	x	x	x	x
CC1CCCCC1NS(=O)(=O)c1ccc(S(=O)(=O)NCc2ccncc2)cc1 (centres undefined)	-3.4	37.4*	-2.8	-12.8	7.2	-23.7	-13.4	1.3	-0.3
